From ChEMBL document CHEMBL1129452, “Phenethylthiazolylthiourea (PETT) compounds as a new class of HIV-1 reverse transcriptase inhibitors. 2. Synthesis and further structure-activity relationship studies of PETT analogs” (J Med Chem, 1996)

What was measured:
MT4 [1] = experiment: Inhibition of mutant type (Ile100) HIV-1 (IIIB) replication in MT-4 cells; type: functional; details: Homo sapiens, read-out: ED50 (the source's name)
Outline: (§1)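 MT-4 cells (human T cell line) in RPMI 1640 with 10% fetal calf serum, penicillin and streptomycin, seeded at 2 × 10⁴ cells/well. Infected with 10-20 TCID₅₀ of mutant HIV-1 IIIB per well, with the compound added at different concentrations. Incubated at 37 °C in CO₂. Cell viability read by XTT dye at day 5 or 6. Activity taken as the reduction in viral cytopathic effect, given as ED₅₀. Mutants were raised by passage in stepwise increasing concentrations of non-nucleoside RT inhibitors.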

[2] = target: T1, Human immunodeficiency virus type 1 reverse transcriptase (Human immunodeficiency virus 1, UniProt Q72547); experiment: Tested for the inhibition of mutant type (Cys181) HIV-1 (IIIB) RT
[3] = target: T1, Human immunodeficiency virus type 1 reverse transcriptase; experiment: Tested for the inhibition of mutant type (Ile100) HIV-1 (IIIB) RT
MT4 [4] = experiment: Tested for the inhibition of wild type HIV-1 (IIIB) replication in MT-4 cells; type: functional; details: Homo sapiens, read-out: ED50 (the source's name)
Outline: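 MT-4 human T cells in RPMI 1640 with 10% fetal calf serum, penicillin and streptomycin, seeded at 2 × 10⁴ cells/well and infected with 10-20 TCID₅₀ HIV-1 IIIB per well. Compounds were added over a concentration range and cultures kept at 37 °C in CO₂. Viability was read by XTT at day 5 or 6, and activity was taken as reduction of viral cytopathic effect.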

[5] = target: T1, Human immunodeficiency virus type 1 reverse transcriptase; experiment: Tested for the inhibition of wild type HIV-1 (IIIB) RT
MT4 [6] = experiment: Inhibition of mutant type (Cys181) HIV-1 (IIIB) replication in MT-4 cells; type: functional; details: Homo sapiens, read-out: ED50 (the source's name); outline: as §1
MT4 [7] = experiment: Inhibition of HIV-1(IIIB) variants (Ile100/Asn103) in HIV-1 MT-4 cells; type: functional; details: Homo sapiens, read-out: ED50 (the source's name); outline: as §1
MT4 [8] = experiment: Inhibition of HIV-1(IIIB) variants (Ile100/Cys181) in HIV-1 MT-4 cells; type: functional; details: Homo sapiens, read-out: ED50 (the source's name); outline: as §1
MT4 [9] = experiment: Inhibition of HIV-1(IIIB) variants (Ile100/Cys181 in HIV-1 MT-4 cells; type: functional; details: Homo sapiens, read-out: ED50 (the source's name); outline: as §1

Row | Compound | EC50 (MT4 [1]) [nM] | IC50 [2] [nM] | IC50 [3] [nM] | EC50 (MT4 [4]) [nM] | IC50 [5] [nM] | EC50 (MT4 [6]) [nM] | EC50 (MT4 [7]) [nM] | EC50 (MT4 [8]) [nM] | EC50 (MT4 [9]) [nM]
1 | Fc1cc(F)c(CCNC(=S)Nc2ccc(Cl)cn2)c(F)c1 | 2000 | 290 | 810 | 10 | 2 | 1500 | – | – | –
2 | S=C(NCCc1c[nH]c2ccccc12)Nc1ccc(Br)cn1 | 3000 | 320 | > 2500 | 110 | 30 | 300 | – | – | –
3 | COc1ccc(F)c(CC/N=C(\S)Nc2ccc(Br)cn2)c1C#N | 250 | 50 | 50 | 3 | 1 | 40 | > 10000 | > 10000 | –
4 | S=C(NCCn1nc2ccccc2n1)Nc1ccc(Br)cn1 | 2000 | 100 | 2000 | 14 | 3 | 1000 | – | – | –
5 | COc1ccc2[nH]cc(CC/N=C(\S)Nc3ccc(Br)cn3)c2c1 | > 2000 | 2500 | > 2500 | 500 | 320 | 900 | – | – | –
6 | Fc1ccoc1CC/N=C(\S)Nc1ccc(Cl)cn1 | 100 | 140 | 230 | 7 | 4 | 80 | > 10000 | > 10000 | –
7 | Cn1cccc1CCNC(=S)Nc1ccc(Cl)cn1 | > 2000 | 1400 | 2700 | 250 | 90 | > 2000 | – | – | –
8 | COc1ccc(F)c(CC/N=C(\S)Nc2ccc(Cl)cn2)c1C#N | 400 | 1100 | 1100 | 11 | 5 | 100 | – | – | –
9 | O=C1c2ccccc2C(=O)N1CCNC(=S)Nc1ccc(Cl)cn1 | 200 | 130 | 280 | 5 | 1 | 40 | > 10000 | – | 15000
10 | Cc1cc2nn(CCNC(=S)Nc3ccc(Br)cn3)nc2cc1C | > 2000 | 100 | > 2500 | 220 | 150 | > 2000 | – | – | –
11 | CCOc1ccc(F)c(CC/N=C(\S)Nc2nc(C(F)(F)F)cs2)c1Cl | > 2000 | 7000 | 7000 | 70 | 47 | > 2000 | – | – | –
12 | Cn1cccc1CC/N=C(\S)Nc1ccc(C#N)cn1 | > 2000 | 1100 | 3500 | 110 | 70 | > 2000 | – | – | –
13 | CN(C)c1ccc(CC/N=C(\S)Nc2ccc(Br)cn2)c(F)c1C#N | 150 | 110 | 210 | 13 | 8 | 20 | 5500 | – | 7500
14 | COc1ccc(F)c(CCNC(=S)Nc2ccc(Br)cn2)c1OC | 3000 | 85 | 430 | 12 | 7 | 200 | – | – | –
15 | CN(C)c1ccc(F)c(CCNC(=S)Nc2ccc(Cl)cn2)c1F | > 2000 | 190 | 1900 | 40 | 8 | 700 | – | – | –
16 | CCOc1ccc(F)c(CCNC(=S)Nc2ccc(Br)cn2)c1F | 100 | 20 | 170 | 6 | 4 | 6 | > 10000 | 1200 | –
17 | COCc1ccc(F)c(CCNC(=S)Nc2ccc(Br)cn2)c1F | 2500 | 100 | 720 | 6 | 4 | 300 | – | – | –
18 | CCOc1ccc(F)c(CCNC(=S)Nc2ccc(Cl)cn2)c1Cl | 600 | 30 | 130 | 8 | 6 | 7 | – | – | –
19 | CCOc1ccc(F)c(CCNC(=S)Nc2ccc(I)cn2)c1Cl | 3000 | 130 | 420 | 15 | 8 | 200 | – | – | –
20 | COc1ccc(OC)c(CCNC(=S)Nc2ccc(Cl)cn2)c1F | 9 | 54 | 80 | 2 | 1 | 3 | 1000 | 1000 | –
21 | CCOc1cccc(F)c1CCNC(=S)Nc1ccc(Br)cn1 | 90 | 25 | 50 | 13 | – | 7 | 1600 | 1000 | –

Row | Compound | EC50 (MT4 [1]) [nM] | IC50 [2] [nM] | IC50 [3] [nM] | EC50 (MT4 [4]) [nM] | IC50 [5] [nM] | EC50 (MT4 [6]) [nM] | EC50 (MT4 [7]) [nM] | EC50 (MT4 [8]) [nM] | EC50 (MT4 [9]) [nM]
22 | CCOc1ccc(OCC)c(CCNC(=S)Nc2ccc(Br)cn2)c1 | > 2000 | 707 | 1650 | 18 | 18 | 800 | – | – | –
23 | CNC(=O)c1ccc(F)c(CC/N=C(\S)Nc2ccc(Br)cn2)c1F | > 2000 | > 2000 | > 2000 | 80 | 23 | 300 | – | – | –
24 | N#Cc1ccoc1CCNC(=S)Nc1ccc(Cl)cn1 | 700 | 2600 | 2600 | 20 | 60 | 200 | – | – | –
25 | O=C1c2c(Cl)ccc(Cl)c2C(=O)N1CCNC(=S)Nc1ccc(Cl)cn1 | > 2000 | 10 | 230 | 19 | 2 | > 2000 | – | – | –
26 | CCOc1c(Cl)cc(F)c(CCNC(=S)Nc2ccc(Br)cn2)c1Cl | 1000 | 660 | 240 | 13 | 21 | 20 | – | – | –
27 | COc1ccc(F)c(CCNC(=S)Nc2ccc(Br)cn2)c1F | 600 | 60 | 870 | 15 | 6 | 50 | – | – | –
28 | CCOc1ccc(OC)c(CCNC(=S)Nc2ccc(Cl)cn2)c1F | 90 | 34 | 160 | 5 | 5 | 9 | > 10000 | > 10000 | –
29 | CC(=O)NCc1ccc(F)c(CCNC(=S)Nc2ccc(Br)cn2)c1F | > 2000 | > 2000 | > 2000 | 900 | 45 | > 2000 | – | – | –
30 | CCOc1ccc(F)c(F)c1CCNC(=S)Nc1ccc(Br)cn1 | 1500 | 10 | 20 | 7 | 5 | 200 | > 10000 | > 10000 | –
31 | CCOc1ccc(F)c(CCNC(=S)Nc2ccc(C#N)cn2)c1Cl | 500 | 30 | 110 | 3 | 5 | 30 | – | – | –
32 | COc1ccc(F)c(CCNC(=S)Nc2ccc(C#N)cn2)c1C#N | 200 | 50 | 60 | 1 | 3 | 30 | – | – | –
33 | CCOc1ccc(Cl)c(CC/N=C(\S)Nc2ccc(Br)cn2)c1F | 900 | 9 | 90 | 18 | 2 | 50 | > 10000 | > 10000 | –
34 | CCOc1ccc(F)c(CC/N=C(\S)Nc2ccc(Br)cn2)c1C#N | 40 | 210 | 140 | 4 | 2 | 5 | > 10000 | 3000 | –
35 | CN(C)c1ccc(F)c(CCNC(=S)Nc2ccc(Br)cn2)c1F | > 2000 | 170 | 1900 | 40 | 7 | 1000 | – | – | –
36 | Fc1cccc(F)c1CCNC(=S)Nc1ccc(Br)cn1 | 600 | 30 | 50 | 13 | – | 150 | – | – | –
37 | CN(C)c1cc(F)c(CCNC(=S)Nc2ccc(Cl)cn2)c(F)c1 | 1500 | 130 | 270 | 18 | 20 | 900 | – | – | –
38 | CCc1cc(NCc2nc3c(Cl)ccc(Cl)c3o2)c(O)nc1C [L-697661] | 850 | 7700 | 850 | 65 | – | > 11000 | – | – | –
39 | Cc1ccnc2c1NC(=O)c1cccnc1N2C1CC1 [NEVIRAPINE] | 620 | – | – | 150 | – | 22000 | 8000 | > 10000 | –
40 | CCOc1ccc(F)c(CCNC(=S)Nc2ccc(Br)cn2)c1Cl [THIOUREA, N-(5-BROMO-2-PYRIDINYL)-N'-(2-(2-CHLORO-3-ETHOXY-6-FLUOROPHENYL)ETHYL)-] | 400 | 50 | 190 | 7 | 12 | 30 | – | – | –
41 | S=C(NCCc1ccccn1)Nc1ccc(Br)cn1 [TROVIRDINE] | – | – | – | 20 | – | – | – | – | –
